For test [1], the system named is PC-3. Nature of the test: Cytotoxicity against human PC3 cells assessed as reduction in cell viability incubated for 48 hrs by SRB assay. The format is functional, cell-based. Particulars: PC-3, 48 h. In short, it runs like this: (§1)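 SRB colorimetric antiproliferative assay. Cells were grown in RPMI-1640 with 10% heat-inactivated FBS and penicillin/streptomycin at 37 °C and 5% CO2, and compound-exposed for 48 h. IC50 is the concentration causing 50% inhibition of cell viability, given as mean ± SD of three determinations.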

The subject of test [2] is HeLa. The test can be described thus: Cytotoxicity against human HeLa cells assessed as reduction in cell viability incubated for 48 hrs by SRB assay. The format is functional, cell-based. A digest of the protocol:
as §1
Background: The SRB assay estimates cell density from bound dye.

Test [3] is filed under the species Sus scrofa. The test can be described thus: Induction of porcine brain tubulin polymerization at 3 uM incubated for 80 mins by fluorescence based spectrophotometry. A digest of the protocol: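 Fluorescence-based cell-free kit assay. Tubulin (10 mg/mL) in buffer 1 with tubulin glycerol buffer and GTP (100 mM stock) was incubated with compound or DMSO vehicle for 80 min at 37 °C. Polymerization was followed as fluorescence increase read every minute at 360 nm excitation and 460 nm emission.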

For test [4], the species on record is Sus scrofa. The test can be described thus: Inhibition of porcine brain tubulin polymerization at 3 uM incubated for 80 mins by fluorescence based spectrophotometry. In short, it runs like this:
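Fluorescence-based kit assay. Tubulin (10 mg/mL) in buffer 1 with tubulin glycerol buffer and GTP (100 mM stock) was incubated with compound at 3 µM, with DMSO as vehicle control, at 37 °C for 80 min. Polymerization was followed as the fluorescence increase, read every minute at 360 nm excitation and 460 nm emission.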

For test [5], the system named is PC-3. The test can be described thus: Cell cycle arrest in human PC3 cells assessed as accumulation at G0/G1 phase at 0.05 uM incubated for 24 hrs by propidium iodide staining based FACS assay (reference value: 62.5%). The format is functional. In short, it runs like this:
(§2)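 PC-3 cells in RPMI-1640 with 10% FBS at 37 °C and 5% CO2. Cells were plated at 1.0×10^5 cells/mL and pre-incubated 24 h, then treated. They were collected by centrifugation, fixed in 70% ethanol overnight at 4 °C, resuspended in PBS with RNase A and propidium iodide, and analysed by flow cytometry for phase distribution against untreated control.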

In test [6] the test system is PC-3. Nature of the test: Cell cycle arrest in human PC3 cells assessed as accumulation at S phase at 0.05 uM incubated for 24 hrs by propidium iodide staining based FACS assay (reference value: 23.5%). The format is functional. A digest of the protocol:
as §2

The subject of test [7] is PC-3. The test can be described thus: Cell cycle arrest in human PC3 cells assessed as accumulation at G2/M phase at 0.05 uM incubated for 24 hrs by propidium iodide staining based FACS assay (reference value: 14%). The format is functional. In short, it runs like this:
as §2
(In flow cytometry, cells or beads pass a laser one at a time.)

Usually pIC50 stands for the negative decadic logarithm of the IC50, by convention in mol/L.

pIC50: −log10 of the molar value. Activity calls are given as the source filed them. No cut-off for these calls is given here.

Take `COc1ccc([C@]2(c3cc(OC)c(OC)c(OC)c3)CC3=C(CCCC3=O)O2)cc1O`: the pIC50 was 4.82 in test [1] and < 5.00 in test [2].
For `CCCCC1(c2cc(OC)c(OC)c(OC)c2)CC(C(=O)c2ccccc2)=C(c2ccccc2)O1` (centres undefined), in that order: < 5.00 and < 5.00.
For `COc1ccc(C2=C(C#N)CC(c3ccc(OC)c(O)c3)(c3cc(OC)c(OC)c(OC)c3)O2)cc1` (centres undefined), in that order: < 5.00 and < 5.00.
Turning to `COc1ccc(C2(c3cc(OC)c(OC)c(OC)c3)CC(C#N)=C(c3ccccc3Cl)O2)cc1O` (centres undefined), the results for the pIC50 in test [1] and in test [2] were 6.10 and < 5.00, respectively.
The corresponding values for `COc1ccc(C2(c3cc(OC)c(OC)c(OC)c3)CC(C#N)=C(c3ccc(F)cc3)O2)cc1O` (centres undefined) are 6.09 and 5.14.
The corresponding values for `CCC(=O)C1=C(CC)OC(c2ccc(OC)c(O)c2)(c2cc(OC)c(OC)c(OC)c2)C1` (centres undefined) are 5.07 and < 5.00.
For `COc1ccc([C@@]2(c3cc(OC)c(OC)c(OC)c3)CC(C#N)=C(c3ccccc3)O2)cc1O`, in that order: 5.02 and < 5.00.
In the case of `COc1ccc(C2(c3cc(OC)c(OC)c(OC)c3)CC(c3cc(OC)c(OC)c(OC)c3Cl)=NO2)cc1O` (centres undefined), the pIC50 is 5.06 in test [1] and < 5.00 in test [2].
For `COc1ccc(C2(c3cc(OC)c(OC)c(OC)c3)CC(c3ccc(O)c(O)c3)=NO2)cc1O` (centres undefined), in that order: 5.02 and < 5.00.
For the compound `COc1ccc(C2=NOC(c3ccc(OC)c(O)c3)(c3cc(OC)c(OC)c(OC)c3)C2)cc1` (centres undefined), the pIC50 in test [1] and in test [2] was < 5.00 throughout.
As for `COc1ccc(C2=NOC(c3ccc(OC)c(O)c3)(c3cc(OC)c(OC)c(OC)c3)C2)cc1O` (centres undefined), the pIC50 in test [1] and in test [2] was < 5.00 in each case.
As for `CC(=O)O[C@H]1C(=O)[C@@]2(C)[C@H]([C@H](OC(=O)c3ccccc3)[C@]3(O)C[C@H](OC(=O)[C@H](O)[C@@H](NC(=O)c4ccccc4)c4ccccc4)C(C)=C1C3(C)C)[C@]1(OC(C)=O)CO[C@@H]1C[C@@H]2O`, the result in test [3] was Active.
As for `C=C(c1ccc(OC)c(O)c1)c1cc(OC)c(OC)c(OC)c1`, the pIC50 is 9.00 in test [1] and 7.07 in test [2]. For the same compound, in test [4], the inhibition entry was “Active”.
Take `COc1ccc(C2(c3cc(OC)c(OC)c(OC)c3)CC(C(=O)C(F)(F)F)=C(C)O2)cc1O` (centres undefined): the figures for the negative-log IC50 (pIC50) in test [1] and in test [2] were 5.02 and < 5.00, respectively.
The corresponding values for `CCCCC1(c2cc(OC)c(OC)c(OC)c2)CC(c2ccc(O)c(OC)c2)=NO1` (centres undefined) are < 5.00 and < 5.00.
The corresponding values for `CCCCC1(c2cc(OC)c(OC)c(OC)c2)CC(C#N)=C(C(C)(C)C)O1` (centres undefined) are < 5.00 and < 5.00.
For `COc1ccc(C2(c3cc(OC)c(OC)c(OC)c3)CC(c3ccc([N+](=O)[O-])cc3)=NO2)cc1O` (centres undefined), in that order: < 5.00 and < 5.00.
For the compound `COc1ccc(C2(c3cc(OC)c(OC)c(OC)c3)CC(c3ccc(Cl)cc3OC)=NO2)cc1O` (centres undefined), the pIC50 in test [1] and in test [2] was < 5.00 in each case.
In the case of `COc1ccc(C2(c3cc(OC)c(OC)c(OC)c3)CC(c3ccccc3Cl)=NO2)cc1O` (centres undefined), the pIC50 in test [1] is 6.09; in test [2], 5.49.
For `COc1ccc(C2(c3cc(OC)c(OC)c(OC)c3)CC(C(=O)c3ccccc3)=C(c3ccccc3)O2)cc1O` (centres undefined), in that order: 6.11 and 5.63.
For `COc1ccc(C2(c3cc(OC)c(OC)c(OC)c3)CC(c3ccc(O)c(OC)c3)=NO2)cc1O` (centres undefined), in that order: < 5.00 and < 5.00.
Take `COc1ccc(C2(c3cc(OC)c(OC)c(OC)c3)CC(C(=O)c3ccccc3)=C(C)O2)cc1O` (centres undefined): the pIC50 in test [1] and in test [2] was < 5.00 throughout.
For `COc1ccc(C2(c3cc(OC)c(OC)c(OC)c3)CC(C(C)=O)=C(C)O2)cc1O` (centres undefined), the pIC50 in test [1] is 5.20; in test [2] it was < 5.00.
The corresponding values for `COc1ccc(C2(c3cc(OC)c(OC)c(OC)c3)CC(C#N)=C(c3cccs3)O2)cc1O` (centres undefined) are 5.32 and < 5.00.
The corresponding values for `COc1ccc(C2(c3cc(OC)c(OC)c(OC)c3)CC(C#N)=C(c3ccc(Cl)cc3)O2)cc1O` (centres undefined) are 6.07 and < 5.00.
Consider `COc1ccc(C2(c3cc(OC)c(OC)c(OC)c3)CC(C#N)=C(C(C)(C)C)O2)cc1O` (centres undefined), for which the pIC50 in test [1] and in test [2] was < 5.00 throughout.
For `COc1ccc(C2(c3cc(OC)c(OC)c(OC)c3)CC(c3ccccc3[N+](=O)[O-])=NO2)cc1O` (centres undefined), the pIC50 in test [1] was 5.09; in test [2], < 5.00.
For `CCCCC1(c2cc(OC)c(OC)c(OC)c2)CC(c2ccc(Cl)cc2OC)=NO1` (centres undefined), in that order: < 5.00 and < 5.00.
Regarding `COc1ccc(/C=C\c2cc(OC)c(OC)c(OC)c2)cc1O` [COMBRETASTATIN A4], the pIC50 in test [1] was 8.15; in test [2], 6.28. Moreover, the figures for the Activity in test [5], in test [6] and in test [7] were 6.8%, 21.3% and 71.9%, respectively. In test [4], the inhibition entry is “Active”.
Consider `COc1ccc(C2(c3cc(OC)c(OC)c(OC)c3)CC(c3ccc(C)cc3)=NO2)cc1O` (centres undefined), for which the pIC50 in test [1] is 6.07; in test [2] it was 5.35.
The corresponding values for `COc1ccc([C@]2(c3cc(OC)c(OC)c(OC)c3)CC(C#N)=C(c3ccccc3)O2)cc1O` are 4.99 and < 5.00.
The corresponding values for `COc1ccc(C2(c3cc(OC)c(OC)c(OC)c3)CC(c3ccccc3)=NO2)cc1O` (centres undefined) are < 5.00 and < 5.00.
For `CCCCC1(c2cc(OC)c(OC)c(OC)c2)CC(C#N)=C(c2ccc(Cl)cc2)O1` (centres undefined), in that order: < 5.00 and < 5.00.
On to `COc1ccc(C2(c3cc(OC)c(OC)c(OC)c3)CC(C#N)=C(c3ccc(Cl)c(Cl)c3)O2)cc1O` (centres undefined), for which the pIC50 in test [1] and in test [2] was < 5.00 in each case.
On to `COc1ccc([C@@]2(c3cc(OC)c(OC)c(OC)c3)CC3=C(CCCC3=O)O2)cc1O`, for which the pIC50 in test [1] was 4.77; in test [2], < 5.00.
For `COc1ccc(C2(c3cc(OC)c(OC)c(OC)c3)CC(c3ccccn3)=NO2)cc1O` (centres undefined), in that order: < 5.00 and < 5.00.
As for `CCCCC1(c2cc(OC)c(OC)c(OC)c2)CC(c2ccc(Cl)cc2)=NO1` (centres undefined), the pIC50 in test [1] and in test [2] was < 5.00 throughout.
Consider `COc1ccc(C2(c3cc(OC)c(OC)c(OC)c3)CC(C#N)=C(c3ccc(Br)cc3)O2)cc1O` (centres undefined), for which the pIC50 in test [1] and in test [2] was < 5.00 in each case.
For the compound `COc1ccc(C2(c3cc(OC)c(OC)c(OC)c3)CC(C#N)=C(c3ccc(C)cc3)O2)cc1O` (centres undefined), the pIC50 in test [1] is 5.16; in test [2] it was < 5.00.
The corresponding values for `COc1ccc(C2(c3cc(OC)c(OC)c(OC)c3)CC(c3ccc(O)cc3)=NO2)cc1O` (centres undefined) are < 5.00 and 5.12.
